Screening results as filed in PubChem BioAssay.
The list is not random: actives were taken first. Their share in the collection is about 1.8%.
PG9 Ab binder: binders of HIV-1 gp120 antibody PG9, primary screen, biochemical, TR-FRET; HIV-1 gp120 / PG9 antibody interaction; TR-FRET gp120-PG9 antibody binding; inhibition, % at 6.7 µM; 360,000 tested, 0.43% active; AID 624416, 2012; in the data active = inhibition above about 8.5%
TbMetRS inhib: T. brucei MetRS inhibitors, primary screen, biochemical, luminescence | 360,000 tested, 0.4% active | inhibition, % at 11.9 µM | AID 624268, 2012 | purified T. brucei MetRS, ATP depletion, Kinase-Glo luminescence;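 active = inhibition above a per-plate cutoff of the control wells' mean inhibition plus 3 SD, cut at about 5.5% in these data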;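 also: 0% = DMSO wells median and 100% = median of wells with control inhibitor compound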
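Material: T. brucei methionyl-tRNA synthetase, purified; reagent: substrates ATP, L-methionine and bulk Escherichia coli tRNA; dosing: 11.9 µM single point; timing: 15 min plus 2 h at 25 °C; detection: luminescence of leftover ATP; evaluation: % inhibition; control set: DMSO-only wells as low control; replicates: singlicate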
Rin1 Abl inh: inhibitors of Rin1-Abl protein binding, primary screen, biochemical, TR-FRET; inhibition, % at 7.35 µM; 360,000 tested, 0.4% active; AID 588664, 2011; in the data active = inhibition above about 5%, passing the limit was not always enough
NR1D1 modulator: modulators of Rev-erb alpha DNA binding, primary screen, biochemical, FITC-DNA, fluorescence polarization, uHTS. 370,000 tested, 0.79% active. Rev-erbα–FITC-DNA binding, 90 min. Nuclear receptor subfamily 1 group D member 1 (Homo sapiens), P20393. activity, % at 10 µM. AID 1259318, 2017;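 active = activity above about 14%, limit read from the data; passing the limit was not always enough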;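 also: 0% = DMSO wells with 35 nM protein and 100% = DMSO wells with 750 nM protein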
Target sequence (P20393 whole entry, looked up): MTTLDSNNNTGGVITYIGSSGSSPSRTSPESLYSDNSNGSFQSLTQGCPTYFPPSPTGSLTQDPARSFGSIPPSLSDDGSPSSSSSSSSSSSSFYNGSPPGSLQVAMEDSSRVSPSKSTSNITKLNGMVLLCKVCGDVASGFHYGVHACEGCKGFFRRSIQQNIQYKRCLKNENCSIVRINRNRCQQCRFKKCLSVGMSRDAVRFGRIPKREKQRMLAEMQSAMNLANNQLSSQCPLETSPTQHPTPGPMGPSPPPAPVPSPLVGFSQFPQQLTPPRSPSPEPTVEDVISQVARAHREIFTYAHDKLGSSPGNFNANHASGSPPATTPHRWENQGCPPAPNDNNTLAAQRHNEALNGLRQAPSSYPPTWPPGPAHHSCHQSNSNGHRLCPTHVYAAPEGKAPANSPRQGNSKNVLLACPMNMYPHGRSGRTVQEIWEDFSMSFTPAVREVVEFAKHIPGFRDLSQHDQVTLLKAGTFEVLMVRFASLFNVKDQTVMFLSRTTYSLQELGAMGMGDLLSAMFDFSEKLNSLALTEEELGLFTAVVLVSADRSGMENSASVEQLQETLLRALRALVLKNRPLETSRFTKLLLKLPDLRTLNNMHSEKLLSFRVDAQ
PG9 bind confirm: binders of anti-gp120 antibody PG9, confirmation, biochemical, TR-FRET; shares compounds with PG9 Ab binder; TR-FRET PG9 antibody binding; inhibition, % at 6.7 µM; 1,500 tested, 90% active; in the data active = inhibition above about 9%
PGV04 Ab binding: binders of control antibody PGV04, counter-screen for PG9 antibody binder project, biochemical, TR-FRET, distinct HIV envelope site; shares compounds with PG9 Ab binder; inhibition, % at 6.7 µM; TR-FRET PGV04 antibody-gp120 binding; 1,500 tested, 95% active; AID 651604, 2012; in the data active = inhibition above about 9.5%
PG9 bind DR: small-molecule binders of antibody PG9, dose response, biochemical, TR-FRET, HIV-1 gp120 antibody; shares compounds with PG9 Ab binder; TR-FRET PG9 antibody-gp120 binding inhibition; IC50, µM; 95 tested, under 10 active; AID 651848, 2012; in the data active = IC50 below about 10 µM
PGV04 binding DR: binders of control antibody PGV04, dose response, counter-screen for PG9 antibody binder project, biochemical, TR-FRET, distinct HIV envelope site; IC50, µM; TR-FRET binding to control antibody PGV04; shares compounds with PG9 Ab binder; 95 tested, 20% active
PG126 binding DR: binders of control antibody PG126, dose response, counter-screen for PG9 antibody binder project, biochemical, TR-FRET, distinct HIV envelope site. shares compounds with PG9 Ab binder. AID 651939, 2012. 95 tested, 20% active. IC50, µM. TR-FRET binding to antibody PG126, counterscreen
Rev-erbA confirm: modulators of Rev-erb alpha DNA binding, confirmation, biochemical, FITC-DNA, fluorescence polarization, single point; activation, % at 25 µM; AID 1259319, 2017; 3,000 tested, 61% active; shares compounds with NR1D1 modulator; 90 min;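 active = activation at or above a set limit, or at least 3 SD above the negative control mean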;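 also: 0% = 35 nM protein with DMSO and 100% = 750 nM protein high control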
RORg DNA counter: modulation of RORgamma DNA binding, dose response, counter-screen for Rev-erb alpha modulator project, biochemical, fluorescence polarization, FITC-DNA; shares compounds with NR1D1 modulator; purified RORgamma protein-FITC-DNA binding; IC50, µM; 910 tested, 8% active;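 active = Compounds whose fitted half-maximal concentration for disrupting protein-DNA binding is below 10 micromolar; the record names Rev-erb in its text, so the target is in doubt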
* marks the source's active call; other numbers are inactive results; i = inactive; · = not tested or not shown. Rule as the data show it, unless noted: active = IC50 below about 9 µM; inactive = the rest.

SMILES | PG9 Ab binder | TbMetRS inhib | Rin1 Abl inh | NR1D1 modulator | PG9 bind confirm | PGV04 Ab binding | others
Cc1cc(O)c(-c2cc(C(=O)NCCc3ccc(S(N)(=O)=O)cc3)[nH]n2)cc1C | -0.1 | -0.4 | 1.9 | 1.7 | · | ·
Cc1[nH]n(-c2ccccc2)c(=O)c1C(c1cccc([N+](=O)[O-])c1O)c1c(C)[nH]n(-c2ccccc2)c1=O | -3.6 | 0.3 | -0.2 | -3.9 | · | ·
N#CCN1C(=O)C2CCCN2c2ccc(S(=O)(=O)N3CCOCC3)cc21 (configuration not stated) | -0.9 | 1.0 | 3.2 | -3.9 | · | ·
Cc1ccccc1NC(=S)N(CCCN1CCOCC1)Cc1cccnc1 | 0.4 | 1.2 | 3.0 | -3.7 | · | ·
COC(=O)[C@]12C[C@H](CC(=O)N3CCN(C(=O)c4ccco4)CC3)C(=O)N(CCc3ccc(OC)c(OC)c3)C1=C[C@H](C1CCCC1)O[C@@H]2C | · | · | · | -1.8 | · | ·
Cc1ccc2oc(=O)c3cnn(CC(=O)N4CCCc5ccccc54)c3c2c1 | 14.7* | 1.5 | -2.0 | 50.6* | 34.9* | 50.5* | Rev-erbA confirm=44.0*
CCc1ccccc1NC(=O)COc1ccc2oc(-c3ccc(OC)cc3)cc(=O)c2c1 | 17.8* | -0.2 | 2.2 | 27.4* | 77.9* | 47.6* | PG9 bind DR=>67;PGV04 binding DR=3.7*;PG126 binding DR=3.63*;Rev-erbA confirm=-0.1
Cc1ccc(C(=O)Nc2nc3ccccc3c(=O)s2)cc1 | 73.2* | 0.1 | -96.7 | 68.7* | 77.9* | 89.3* | Rev-erbA confirm=35.4*;RORg DNA counter=2.13*
CCc1nc2ccccc2c(C(=O)OCc2nc3ccccc3c(=O)[nH]2)c1C | 24.6* | 0.2 | -9.9 | 32.4* | 14.0* | 16.8* | Rev-erbA confirm=28.1*;RORg DNA counter=>40
Cc1ccccc1OCC(=O)Nc1ccc2c(c1)Cc1ccccc1-2 | · | -1.1 | -1.6 | 4.5 | · | ·
C[C@H](CO)N1C[C@H](C)[C@@H](CN(C)C(=O)Nc2ccc(-c3cccs3)cc2)OCc2cn(nn2)CCCC1=O | 0.9 | · | · | -2.3 | · | ·
COc1ccc(C(=O)Nc2nc3ccc4nc(C)sc4c3s2)cc1 | 12.5* | -1.0 | -1.6 | 34.2* | 9.8* | 11.7* | Rev-erbA confirm=41.7*;RORg DNA counter=>40
CS(=O)(=O)c1ccc(C(=O)NNC(=O)c2ccccc2-n2cccc2)cc1 | -0.7 | -0.2 | -2.0 | -0.6 | · | ·
COc1cccc(CN2CCN(Cc3cc4ccccc4[nH]3)CC2CCO)c1 (configuration not stated) | -0.3 | 1.7 | 0.2 | 1.1 | · | ·
O=S1(=O)N[C@H](Cc2ccccc2)COc2cccc(F)c21 | -0.2 | · | · | -4.1 | · | ·
CC(C)C[C@@H]1COc2cc(Br)ccc2S(=O)(=O)N1Cc1cn(Cc2ccc(F)cc2)nn1 | · | · | · | -3.4 | · | ·
Cc1cc(-n2c(SCC(=O)Nc3ccc(Br)cc3)nc3n[nH]c(C)c3c2=N)ccc1Cl | 24.4* | -0.4 | 1.2 | 37.5* | 20.6* | 28.9* | Rev-erbA confirm=22.0*
COc1ccc(OC)c(C(C(=O)NC2CCCCC2)N(C(=O)c2snc(C(N)=O)c2N)c2ccccc2OC)c1 (configuration not stated) | 35.9* | -1.1 | 1.2 | 14.9 | 36.0* | 59.8*
CO[C@@H]1[C@H](O)CC[C@]2(O)CN(c3ccc(F)cc3)[C@](C)([C@H](O)CC=C(C)C)[C@@H]12 | -1.4 | · | · | 4.3 | · | ·
COC(=O)c1c(NC(C)=O)sc(C(=O)Nc2ccccc2F)c1C | 30.9* | -1.0 | 2.5 | 26.2* | 36.3* | 45.4* | Rev-erbA confirm=20.9*
COc1ccc2oc(C(=O)Nc3nccs3)c(C)c2c1 | 12.2* | -0.4 | -9.7 | 35.6* | 21.3* | 46.2* | Rev-erbA confirm=16.6
COc1ccc2oc(C(=O)NCCc3ccccc3)c(C)c2c1 | 0.7 | -0.6 | 3.7 | 0.3 | · | ·
Cc1cccc2cc(COC(=O)COc3ccccc3)c(=O)[nH]c12 | 26.2* | -0.6 | -2.2 | 30.9* | 30.8* | 41.3* | Rev-erbA confirm=21.1*
Cc1cc(SCC(=O)NC2CCCC2)nc2ccccc12 | 15.7* | 0.1 | -29.0 | 4.3 | 30.9* | 44.5*
O=C1N(Cc2cccnc2)C[C@@H]2C[C@@H](c3ccc4nonc4c3)N3CCC[C@@]123 | -1.7 | -0.2 | -1.7 | -0.2 | · | ·
SMILES | PG9 Ab binder | TbMetRS inhib | Rin1 Abl inh | NR1D1 modulator | PG9 bind confirm | PGV04 Ab binding | others
COC(=O)c1cc2c(c3c4cc(F)ccc4n(S(=O)(=O)c4ccc(C)cc4)c13)C(=O)N(Cc1ccc(C(F)(F)F)cc1)C2 | 1.1 | · | · | 7.0 | · | ·
O=C(CCCn1c(=S)[nH]c2cc3c(cc2c1=O)OCO3)NCc1cccc(Cl)c1 | 17.4* | -0.7 | 1.5 | 48.4* | 13.1* | 22.6* | Rev-erbA confirm=29.9*;RORg DNA counter=>40
CC(=O)c1ccc(Nc2ncnc3ccc(Br)cc23)cc1 | 10.8* | -0.3 | -6.6 | 121.5* | 20.2* | 56.0* | Rev-erbA confirm=119.1*;RORg DNA counter=>40
Cc1ccc(NC(=O)COC(=O)c2cc(Cl)ccc2Cl)c(Br)c1 | 21.9* | -0.8 | -11.9 | 3.9 | 30.6* | 40.2*
CCC(=O)c1cn(CC(=O)Nc2ccc(C)cc2C)c2ccccc12 | 11.6* | -1.8 | -3.9 | 36.2* | 12.4* | 18.2* | Rev-erbA confirm=40.4*;RORg DNA counter=9.78*
CCCCCC[C@@H](CCCc1ccccc1OC)CN(CCCC)S(C)(=O)=O | · | · | · | 0.1 | · | ·
